Source: ChEMBL document CHEMBL4732181, “Pyrazolo[3,4-d]pyrimidine-based dual EGFR T790M/HER2 inhibitors: Design, synthesis, structure-activity relationship and biological activity as potential antitumor and anticonvulsant agents” (Eur J Med Chem, 2021)
pIC50: −log10 of the molar value.

Legend:
[1] = system: Mus musculus; test: Anticonvulsant activity against mouse model of LiCa/pilocarpine-induced status epilepticus assessed as spectral edge frequency at 20 mg/kg, po for 10 days by EEG method relative to control; assay type: functional; conditions: time 10 day
Method in brief: (§1)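 Male mice (20-30 g), five per group, dosed orally once daily for 10 days. Status epilepticus was then induced with LiCa (3 mEq/kg i.p.), atropine sulfate (1 mg/kg i.p.) 30 min before pilocarpine, and pilocarpine HCl (300 mg/kg i.p.) 2 h after LiCa. Normal controls received oral distilled water. Comparators were untreated SE, phenytoin and lamotrigine. One-way ANOVA with Tukey post-hoc; mean ± SD.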

[2] = system: Mus musculus; test: Anticonvulsant activity against mouse model of LiCa/pilocarpine-induced status epilepticus assessed as power pV2 at 20 mg/kg, po for 10 days by EEG method relative to control; assay type: functional; conditions: time 10 day; method in brief: as §1
[3] = target: T1, Receptor tyrosine-protein kinase erbB-2 (Homo sapiens, UniProt P04626); test: Inhibition of HER2 (unknown origin)
T1 sequence (P04626 whole entry): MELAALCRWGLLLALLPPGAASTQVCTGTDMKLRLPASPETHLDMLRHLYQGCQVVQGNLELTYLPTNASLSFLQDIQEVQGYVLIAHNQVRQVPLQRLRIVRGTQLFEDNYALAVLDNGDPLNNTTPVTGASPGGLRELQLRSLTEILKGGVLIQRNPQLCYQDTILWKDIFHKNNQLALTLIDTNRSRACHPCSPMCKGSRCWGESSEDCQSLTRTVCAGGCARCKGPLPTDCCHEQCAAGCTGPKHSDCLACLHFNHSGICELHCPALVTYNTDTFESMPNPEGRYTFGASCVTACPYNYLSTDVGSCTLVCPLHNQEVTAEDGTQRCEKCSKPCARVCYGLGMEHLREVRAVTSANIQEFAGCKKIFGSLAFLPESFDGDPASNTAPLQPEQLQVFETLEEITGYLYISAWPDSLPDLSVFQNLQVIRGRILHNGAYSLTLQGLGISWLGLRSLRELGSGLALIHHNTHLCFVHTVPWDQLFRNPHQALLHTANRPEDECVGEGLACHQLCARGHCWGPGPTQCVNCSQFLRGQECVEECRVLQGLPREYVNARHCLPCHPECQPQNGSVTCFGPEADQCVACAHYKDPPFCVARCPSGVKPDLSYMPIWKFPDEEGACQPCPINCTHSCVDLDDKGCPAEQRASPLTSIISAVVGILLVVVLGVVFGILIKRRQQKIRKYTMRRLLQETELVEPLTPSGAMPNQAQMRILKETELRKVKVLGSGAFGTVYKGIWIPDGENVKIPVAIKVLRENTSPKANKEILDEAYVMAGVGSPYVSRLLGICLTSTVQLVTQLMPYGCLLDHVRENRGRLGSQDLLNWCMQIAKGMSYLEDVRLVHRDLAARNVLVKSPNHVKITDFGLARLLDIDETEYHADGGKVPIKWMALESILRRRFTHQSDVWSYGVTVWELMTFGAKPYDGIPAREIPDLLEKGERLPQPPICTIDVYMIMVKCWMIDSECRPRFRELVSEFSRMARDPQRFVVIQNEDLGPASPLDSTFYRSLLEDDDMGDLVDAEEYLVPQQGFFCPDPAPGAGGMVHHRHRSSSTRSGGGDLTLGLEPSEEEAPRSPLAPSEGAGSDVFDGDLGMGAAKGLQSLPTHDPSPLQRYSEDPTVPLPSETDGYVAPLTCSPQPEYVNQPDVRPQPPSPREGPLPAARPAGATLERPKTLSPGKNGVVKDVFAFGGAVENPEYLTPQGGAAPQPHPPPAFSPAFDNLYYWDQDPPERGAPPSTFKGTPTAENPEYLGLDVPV
Method in brief: (§2)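 Cell-free immunoassay kit measuring EGFR T790M/HER2 kinase inhibition. Percent inhibition screened at 10 µM. IC50 obtained from four concentrations (0.01-10 µM) by fitting E(%) = Emax/(1+[I]/ID50) to a dose-response curve. Mean of two independent replicates.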

[4] = system: Mus musculus; test: Anticonvulsant activity against mouse model of LiCa/pilocarpine-induced status epilepticus assessed as MDA level in brain at 20 mg/kg, po for 10 days by calorimetric method relative to control; assay type: functional; conditions: time 10 day; method in brief: as §1
[5] = target: T1, Receptor tyrosine-protein kinase erbB-2; test: Inhibition of HER2 (unknown origin) at 10 uM relative to control; method in brief: as §2
[6] = system: Mus musculus; test: Anticonvulsant activity against mouse model of LiCa/pilocarpine-induced status epilepticus assessed as Glutamate level in brain at 20 mg/kg, po for 10 days by ELISA relative to control; assay type: functional; conditions: time 10 day; method in brief: as §1
[7] = system: Mus musculus; test: Anticonvulsant activity against mouse model of LiCa/pilocarpine-induced status epilepticus assessed as delta at 20 mg/kg, po for 10 days by EEG method relative to control; assay type: functional; conditions: time 10 day; method in brief: as §1
[8] = system: Mus musculus; test: Anticonvulsant activity against mouse model of LiCa/pilocarpine-induced status epilepticus assessed as amplitude density at 20 mg/kg, po for 10 days by EEG method relative to control; assay type: functional; conditions: time 10 day; method in brief: as §1
[9] = system: WI-38; test: Cytotoxicity against human WI-38 cells assessed as reduction in cell viability after 48 hrs by MTT assay; assay type: cell-based; conditions: WI-38, 48 h
Method in brief: (§3)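 Cells from ATCC grown in DMEM with 10% FBS, insulin and 1% penicillin-streptomycin. Plated at 1.2-1.8 × 10,000 cells/well for 24 h, then exposed to compounds in DMSO vehicle for 48 h. MTT 0.5 mg/ml added for 2 h; absorbance read at 570 nm. Experiments run in triplicate.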

[10] = system: Mus musculus; test: Anticonvulsant activity against mouse model of LiCa/pilocarpine-induced status epilepticus assessed as alpha at 20 mg/kg, po for 10 days by EEG method relative to control; assay type: functional; conditions: time 10 day; method in brief: as §1
[11] = system: Mus musculus; test: Anticonvulsant activity against mouse model of LiCa/pilocarpine-induced status epilepticus assessed as GSH level in brain at 20 mg/kg, po for 10 days by calorimetric method relative to control; assay type: functional; conditions: time 10 day; method in brief: as §1
[12] = system: Mus musculus; test: Anticonvulsant activity against mouse model of LiCa/pilocarpine-induced status epilepticus assessed as total power at 20 mg/kg, po for 10 days by EEG method relative to control; assay type: functional; conditions: time 10 day; method in brief: as §1
[13] = system: Mus musculus; test: Anticonvulsant activity against mouse model of LiCa/pilocarpine-induced status epilepticus assessed as mean power frequency at 20 mg/kg, po for 10 days by EEG method relative to control; assay type: functional; conditions: time 10 day; method in brief: as §1
[14] = system: Mus musculus; test: Anticonvulsant activity against mouse model of LiCa/pilocarpine-induced status epilepticus assessed as amplitude at 20 mg/kg, po for 10 days by EEG method relative to control; assay type: functional; conditions: time 10 day; method in brief: as §1
[15] = system: Mus musculus; test: Anticonvulsant activity against mouse model of LiCa/pilocarpine-induced status epilepticus assessed as theta at 20 mg/kg, po for 10 days by EEG method relative to control; assay type: functional; conditions: time 10 day; method in brief: as §1
[16] = system: Mus musculus; test: Anticonvulsant activity against mouse model of LiCa/pilocarpine-induced status epilepticus assessed as GABA level in brain at 20 mg/kg, po for 10 days by ELISA relative to control; assay type: functional; conditions: time 10 day; method in brief: as §1
[17] = system: Mus musculus; test: Anticonvulsant activity against mouse model of LiCa/pilocarpine-induced status epilepticus assessed as total power density at 20 mg/kg, po for 10 days by EEG method relative to control; assay type: functional; conditions: time 10 day; method in brief: as §1
[18] = target: Epidermal growth factor receptor (Homo sapiens, UniProt P00533, T790M); test: Inhibition of EGFR T790M mutant (unknown origin)
Chain of Epidermal growth factor receptor (P00533 25-1210 T790M limits assumed): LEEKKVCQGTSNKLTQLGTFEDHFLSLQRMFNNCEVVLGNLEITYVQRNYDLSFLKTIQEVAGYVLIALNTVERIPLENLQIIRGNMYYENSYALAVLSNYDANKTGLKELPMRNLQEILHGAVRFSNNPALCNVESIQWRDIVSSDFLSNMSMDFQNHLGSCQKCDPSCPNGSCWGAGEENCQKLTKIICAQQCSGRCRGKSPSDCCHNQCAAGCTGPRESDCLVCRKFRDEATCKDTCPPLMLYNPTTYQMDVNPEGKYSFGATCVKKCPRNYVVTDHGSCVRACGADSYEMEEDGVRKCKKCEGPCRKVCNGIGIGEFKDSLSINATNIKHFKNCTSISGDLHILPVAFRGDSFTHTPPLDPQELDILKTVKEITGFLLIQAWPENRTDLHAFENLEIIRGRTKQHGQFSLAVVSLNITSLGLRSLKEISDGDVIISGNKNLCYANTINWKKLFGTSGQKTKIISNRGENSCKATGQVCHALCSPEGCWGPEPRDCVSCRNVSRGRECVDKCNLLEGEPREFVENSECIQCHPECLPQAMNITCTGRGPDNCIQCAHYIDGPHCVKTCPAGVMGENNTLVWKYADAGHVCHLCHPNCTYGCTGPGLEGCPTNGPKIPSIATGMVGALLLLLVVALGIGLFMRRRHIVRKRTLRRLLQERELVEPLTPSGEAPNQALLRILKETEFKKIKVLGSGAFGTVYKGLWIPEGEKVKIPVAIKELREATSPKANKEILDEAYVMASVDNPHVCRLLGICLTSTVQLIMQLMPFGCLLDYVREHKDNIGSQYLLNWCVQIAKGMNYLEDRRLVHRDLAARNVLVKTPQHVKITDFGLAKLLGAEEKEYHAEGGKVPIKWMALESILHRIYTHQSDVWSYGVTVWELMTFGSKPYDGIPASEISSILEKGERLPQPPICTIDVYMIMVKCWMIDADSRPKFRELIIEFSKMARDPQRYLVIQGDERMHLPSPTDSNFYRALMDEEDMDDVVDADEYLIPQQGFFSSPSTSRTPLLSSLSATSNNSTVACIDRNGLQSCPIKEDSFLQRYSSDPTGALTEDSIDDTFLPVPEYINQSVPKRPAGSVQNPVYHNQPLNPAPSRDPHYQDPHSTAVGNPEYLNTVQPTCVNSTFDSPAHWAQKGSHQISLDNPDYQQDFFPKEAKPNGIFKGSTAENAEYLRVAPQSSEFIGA

[19] = system: MCF7; test: Cytotoxicity against human MCF7 cells assessed as reduction in cell viability after 48 hrs by MTT assay; assay type: functional, cell-based; conditions: MCF7, 48 h; method in brief: as §3

Row | SMILES | Activity [1] | Activity [2] | pIC50 [3] | Activity [4] | inhibition [5] | Activity [6] | Activity [7] | Activity [8] | pIC50 [9] | Activity [10] | Activity [11] | Activity [12] | Activity [13] | Activity [14] | Activity [15] | Activity [16] | Activity [17] | pIC50 [18] | pIC50 [19]
1 | Cc1ccc(C2=N/C(=C\c3ccc(Cl)cc3)C(=O)NN2C(=O)c2nc3c(c(C)nn3-c3ccccc3)c(=O)[nH]2)cc1 | -20.49% | 152.01% | 4.95 | -50.74% | 54.5% | -36.07% | 256.83% | 71.73% | 7.58 | 13.75% | 113.22% | 15.45% | -29.47% | 66.22% | 34.92% | 58.15% | 208.36% |  | 
2 | Cc1nn(-c2ccccc2)c2nc(CC(=O)N3NC(=O)/C(=C\c4ccccc4)N=C3c3ccccc3)[nH]c(=O)c12 | -17.45% | 136.74% | 6.06 | -56.93% | 83.6% | -50.88% | 264.32% | 62.01% | 7.33 | 33.49% | 69.18% | 2.33% | -23.98% | 63.11% | 31.8% | 52.65% | 202.38% | 6.18 | 
3 | Cc1nn(-c2ccccc2)c2nc(CC(=O)N3NC(=O)/C(=C\c4ccccc4)N=C3c3ccc(Cl)cc3)[nH]c(=O)c12 | -17.33% | 117.95% |  | -46.88% |  | -45.51% | 264.98% | 68.09% | 7.10 | 34.85% | 191.86% | 0.29% | -28.52% | 55.11% | 34.99% | 40.05% | 175.43% |  | 
4 | COc1ccc(/C=C2/N=C(c3ccc(C)cc3)N(C(=O)Cc3nc4c(c(C)nn4-c4ccccc4)c(=O)[nH]3)NC2=O)cc1 | -26.44% | 218.96% |  | -69.49% |  | -50.42% | 362.78% | 82.98% | 7.73 | 0.71% | 50.67% | 33.82% | -33% | 80.44% | 27.12% | 71.88% | 264.63% |  | 
5 | Cc1ccc(C2=N/C(=C/c3ccccc3)C(=O)NN2C(=O)Cc2nc3c(c(C)nn3-c3ccccc3)c(=O)[nH]2)cc1 | -29% | 243.46% |  | -69.74% |  | -82.89% | 366.41% | 110.33% | 7.07 | -5.99% | 188.85% | 23.32% | -46.23% | 90.67% | 11.83% | 91.22% | 302.31% |  | 
6 | Cc1nn(-c2ccccc2)c2nc(C(=O)N3NC(=O)/C(=C/c4ccc(Cl)cc4)N=C3c3ccc(Cl)cc3)[nH]c(=O)c12 | -21.45% | 225.84% |  | -63.24% |  | -57.79% | 313.77% | 54.1% | 7.71 | 4.62% | 144.08% | 37.32% | -37.61% | 89.78% | 41.15% | 74.49% | 233.86% |  | 
7 | COc1ccc(/C=C2\N=C(c3ccc(Cl)cc3)N(C(=O)c3nc4c(c(C)nn4-c4ccccc4)c(=O)[nH]3)NC2=O)cc1 | -22.51% | 190.77% |  | -67.54% |  | -66.54% | 330.62% | 46.81% | 7.60 | -4.74% | 150.97% | 14.87% | -40.42% | 71.11% | 20.25% | 87.03% | 245.46% |  | 
8 | Cc1nn(-c2ccccc2)c2nc(C(=O)N3NC(=O)/C(=C/c4ccc(Cl)cc4)N=C3c3ccccc3)[nH]c(=O)c12 | -17.28% | 134.23% |  | -53.49% |  | -50.65% | 270.93% | 77.2% | 7.50 | 18.91% | 174.47% | 19.53% | -27.57% | 76% | 34.07% | 74.77% | 202.67% |  | 7.35
